Results published in ChEMBL document CHEMBL4184131, “Cyclotheonellazoles A-C, Potent Protease Inhibitors from the Marine Sponge Theonella aff. swinhoei” (J Nat Prod, 2017).
In brackets after ≈: the same amount, converted by molar mass. Starred links: 1 amine or outer side, 2 acyl side, 3 side chain; linkers in the order of their positions; H or OH if unused. Positions of bridges follow the written chain, without caps; N, C: chain ends. Non-standard residues stand in square brackets, D forms with d. Residues, ends and D or L forms follow the SMILES beside them. *: point of attachment. X2 = O=C(/C=C/c1csc([C@H](Cc2ccc(O)cc2)N[*:1])n1)[*:2]; X1 = CC[C@H](C)[C@H](N[*:1])C(=O)C(=O)[*:2]; Benzoyl(4-OH) = O=C(c1ccc(O)cc1)*; Cya = N[C@@H](CS(=O)(=O)O)C(=O)O; Nva = CCC[C@H](N)C(=O)O; Abu = CC[C@H](N)C(=O)O; Dap = NC[C@H](N)C(=O)O

What was measured:
Plasmodium falciparum [1] = assay: Antiplasmodial activity against Plasmodium falciparum assessed as inhibition of parasite growth incubated for 48 hrs by colorimetry based p-LDH assay; format: functional, organism-based
[2] = Inhibition of elastase (unknown origin) incubated for 20 mins using N-Suc-Ala-Ala-Ala-p-nitroanilide substrate by spectrophotometry; parameters: species or system Homo sapiens
Summary of the method: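 Tris buffer (2.422 g Tris HCl/100 mL, pH 8.0). Enzyme stock 75 mg/mL and N-Suc-Ala-Ala-Ala-p-nitroanilide stock 0.9 mg/mL, both in buffer. Enzyme with sample preincubated 20 min at 30 °C before substrate addition. Absorbance at 405 nm followed kinetically over 20 min. Serial dilutions from 1 mg/mL DMSO stock; IC50 from four-parameter logistic fit.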

[3] = Inhibition of chymotrypsin (unknown origin) incubated for 30 mins using Suc-Gly-Gly-phenylalanine-p-nitroanilide substrate by spectrophotometry; parameters: species or system Homo sapiens
Summary of the method: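 In Tris buffer (0.6 g Tris HCl/100 mL, pH 7.5), enzyme and Suc-Gly-Gly-Phe-p-nitroanilide substrate each dissolved in buffer at 1 mg/mL. Enzyme and sample preincubated 5 min at 37 °C, then substrate added. Absorbance at 405 nm read kinetically over 30 min. Samples from 1 mg/mL DMSO stock serially diluted; IC50 fitted by four-parameter logistic model.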

Plasmodium falciparum [4] = assay: Antiplasmodial activity against Plasmodium falciparum; format: functional, organism-based

IC50 [2] [nM]	IC50 [3] [nM]	Structure (SMILES)	IC50 (Plasmodium falciparum [1]) [µg/mL]	IC50 (Plasmodium falciparum [4]) [µg/mL]
0.1	2.8	CC[C@H](C)[C@@H]1NC(=O)[C@H](CC(C)C)NC(=O)[C@@H](NC(=O)[C@H](C)NC(=O)CNC(=O)c2ccc(O)cc2)CNC(=O)[C@H](CS(=O)(=O)[O-])NC(=O)/C=C/c2csc(n2)[C@H](Cc2ccc(O)cc2)NC(=O)C1=O.[Na+] ({Benzoyl(4-OH)}-GA[Dap]L[X1][X2][Cya]; lactam 3-C)	> 20	
		CO[C@H]1C[C@H](CC[C@H](C)[C@H](O)[C@H](C)[C@H]2OC(=O)/C=C/C(C)=C/C[C@H](O)C[C@@H]3C=CC[C@@H](C[C@H](OC)[C@@H](C)[C@@H](O)C[C@@H](O)[C@H](C)[C@@H]([C@@H](C)[C@@H](O)[C@@H](C)CC[C@H]4C[C@H](OC)C[C@H](C)O4)OC(=O)/C=C/C(C)=C/C[C@H](O)C[C@@H]4C=CC[C@@H](C[C@H](OC)[C@@H](C)[C@@H](O)C[C@@H](O)[C@@H]2C)O4)O3)O[C@@H](C)C1 [Swinholide A]		4.75 (≈ 3.42 µM)
0.099	2.3	CC[C@@H]1NC(=O)[C@@H](NC(=O)[C@H](C)NC(=O)CNC(=O)c2ccc(O)cc2)CNC(=O)[C@H](CS(=O)(=O)[O-])NC(=O)/C=C/c2csc(n2)[C@H](Cc2ccc(O)cc2)NC(=O)C(=O)[C@H]([C@@H](C)CC)NC1=O.[Na+] ({Benzoyl(4-OH)}-GA[Dap][Abu][X1][X2][Cya]; lactam 3-C)	> 20	

Structure (SMILES)	IC50 [2] [nM]	IC50 [3] [nM]	IC50 (Plasmodium falciparum [1]) [µg/mL]	IC50 (Plasmodium falciparum [4]) [µg/mL]
CCC[C@@H]1NC(=O)[C@@H](NC(=O)[C@H](C)NC(=O)CNC(=O)c2ccc(O)cc2)CNC(=O)[C@H](CS(=O)(=O)[O-])NC(=O)/C=C/c2csc(n2)[C@H](Cc2ccc(O)cc2)NC(=O)C(=O)[C@H]([C@@H](C)CC)NC1=O.[Na+] ({Benzoyl(4-OH)}-GA[Dap][Nva][X1][X2][Cya]; lactam 3-C)	0.034	0.62	> 20	
